# Experiments:
# Rattus norvegicus [1] = experiment: AUC (0 to infinity) in rat liver assessed as 2'-F-2'-C-Methyluridine-5''-TP level at 50 mg/kg, po; assay type: ADME, organism-based; parameters: time infinity, dose 50 mg/kg, route oral; settings: in vivo
# In short: (§1)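 Rats given a single oral gavage dose of 50 mg/kg in 0.5% carboxymethylcellulose sodium, 5 mL/kg. Livers taken at 0.5, 1, 2, 4, 6 and 12 h after CO2 sacrifice and ice-cold saline perfusion, then snap-frozen. Homogenized in 3 volumes of cold 70% methanol with 20 mM EDTA/EGTA. Triphosphate measured by LC/MS/MS (ESI, MRM negative mode), noncompartmental analysis.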
# [2] = Tmax in cynomolgus monkey plasma at 50 mg/kg, po qd for 4 days; assay type: ADME, organism-based, Macaca fascicularis; parameters: dose 50 mg/kg, route oral
# In short: (§2)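 Oral gavage (dog gastric, monkey nasogastric), 50 mg/kg in 20% w/v hydroxypropyl-β-cyclodextrin in water, 2.5 mL/kg, once daily for 4 consecutive days. Blood sampled into K2EDTA at 1, 2, 4, 6, 12 and 24 h postdose on day 3. Prodrug in plasma quantified by LC/MS/MS, noncompartmental analysis.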
# Canis familiaris [3] = experiment: Metabolic stability in dog liver assessed as 2'-F-2'-C-Methyluridine-5''-triphosphate level at 50 mg/kg, po; assay type: ADME, organism-based, Canis lupus familiaris; parameters: dose 50 mg/kg, route oral; settings: in vivo
# In short: (§3)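 Dogs and cynomolgus monkeys gavaged once daily with 50 mg/kg in 20% w/v hydroxypropyl-β-cyclodextrin for 4 days. At 4 h postdose on day 4, under pentobarbital, the liver was perfused with ice-cold saline via a portal cannula. Five lobe samples were snap-frozen and homogenized in 3 volumes of cold 70% methanol with 20 mM EDTA/EGTA. Prodrug and triphosphate measured by LC/MS/MS.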
# [4] = Cytotoxicity against human BxPC3 cells at 100 uM; assay type: cell-based; settings: bxpc-3, 100 µM
# In short: (§4)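 Huh7, HepG2 and BxPC3 cells at 2 × 10^3 per well, CEM at 5 × 10^3 per well. Compound serially diluted from 100 μM, 8 days at 37 °C. MTS added for 2 h, absorbance read at 490 nm with medium-only blanks. CC50 taken relative to untreated cells.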
# [5] = Tmax in dog plasma at 50 mg/kg, po qd for 4 days; assay type: ADME, organism-based, Canis lupus familiaris; parameters: dose 50 mg/kg, route oral; in short: as §2
# [6] = AUC (0 to t) in cynomolgus monkey plasma at 50 mg/kg, po qd for 4 days; assay type: ADME, organism-based, Macaca fascicularis; parameters: dose 50 mg/kg, route oral; in short: as §2
# [7] = AUC (0 to infinity) in cynomolgus monkey plasma at 50 mg/kg, po qd for 4 days; assay type: ADME, organism-based, Macaca fascicularis; parameters: time infinity, dose 50 mg/kg, route oral; in short: as §2
# Rattus norvegicus [8] = experiment: Toxicity in rat assessed as change in macroscopic pathology at 50 to 1800 mg/kg, po after 14 days; assay type: organism-based; parameters: dose 50-1800 mg/kg, route oral; settings: in vivo, 336 h
# In short: (§5)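 Rats (CD SD, 4–5 weeks, 76–100 g) given a single oral dose of 50, 300 or 1800 mg/kg, or vehicle (30% PEG400/30% Tween 20/20% corn oil/20% water). Observed daily for 14 days with daily body weights. Necropsy on day 15 with macroscopic examination and liver and paired kidney weights.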
# Rattus norvegicus [9] = experiment: Toxicity in rat assessed as change in liver weight at 50 to 1800 mg/kg, po after 14 days; assay type: organism-based; parameters: dose 50-1800 mg/kg, route oral; settings: in vivo, 336 h; in short: as §5
# Hepatitis C virus [10] = experiment: Antiviral activity against HCV infected in human clone A cells assessed as inhibition of cellular rRNA replication at 50 uM; assay type: functional, Hepacivirus hominis
# CCRF-CEM [11] = experiment: Cytotoxicity against human CEM cells at 100 uM; assay type: cell-based; in short: as §4
# Rattus norvegicus [12] = experiment: Cmax in rat liver assessed as 2'-F-2'-C-Methyluridine-5''-TP level at 50 mg/kg, po; assay type: ADME, organism-based; parameters: dose 50 mg/kg, route oral; settings: in vivo; in short: as §1
# [13] = AUC (0 to t) in dog plasma at 50 mg/kg, po qd for 4 days; assay type: ADME, organism-based, Canis lupus familiaris; parameters: dose 50 mg/kg, route oral; in short: as §2
# [14] = Half life in simulated gastric fluid at pH 1.2 at 50 ug/mL; assay type: physicochemical
# In short: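 Compound at 50 μg/mL in simulated gastric fluid (pH 1.2) or simulated intestinal fluid (pH 7.5), 37 °C, 20 h. Injected by reverse-phase HPLC every 2 h, peak area at 260 nm. Percent parent remaining relative to 0 h, giving half-life.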
# [15] = Permeability by PAMPA assay; assay type: ADME; settings: read-out: permeability
# In short: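 PAMPA with a lecithin-in-dodecane (20 mg/mL) coated filter donor. Donor held 200 μg/mL compound in PBS pH 7.4 with 2% DMSO; acceptor held PBS with 2% DMSO. Left 24 h. Donor and acceptor concentrations measured by LC/MS/MS (MRM), and Pe calculated from concentrations, volumes, filter area and time.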
# Rattus norvegicus [16] = experiment: Toxicity in rat assessed as mortality at 50 to 1800 mg/kg, po after 14 days; assay type: organism-based; parameters: dose 50-1800 mg/kg, route oral; settings: in vivo, 336 h; in short: as §5
# [17] = AUC (0 to infinity) in dog plasma at 50 mg/kg, po qd for 4 days; assay type: ADME, organism-based, Canis lupus familiaris; parameters: time infinity, dose 50 mg/kg, route oral; in short: as §2
# Rattus norvegicus [18] = experiment: Tmax in rat liver assessed as 2'-F-2'-C-Methyluridine-5''-TP level at 50 mg/kg, po; assay type: ADME, organism-based; parameters: dose 50 mg/kg, route oral; settings: in vivo; in short: as §1
# HepG2 = experiment: Cytotoxicity against human HepG2 cells at 100 uM; assay type: cell-based; settings: hepg2, 100 µM; in short: as §4
# Rattus norvegicus [19] = experiment: Toxicity in rat assessed as change in body weight at 50 to 1800 mg/kg, po after 14 days; assay type: organism-based; parameters: dose 50-1800 mg/kg, route oral; settings: in vivo, 336 h; in short: as §5
# Canis familiaris [20] = experiment: Metabolic stability in dog liver assessed as prodrug level at 50 mg/kg, po; assay type: ADME, organism-based, Canis lupus familiaris; parameters: dose 50 mg/kg, route oral; settings: in vivo; in short: as §3
# [21] = Cmax in cynomolgus monkey plasma at 50 mg/kg, po qd for 4 days; assay type: ADME, organism-based, Macaca fascicularis; parameters: dose 50 mg/kg, route oral; in short: as §2
# [22] = Cytotoxicity against HuH7 cells at 100 uM; assay type: cell-based; settings: human, huh-7, 100 µM; in short: as §4
# Hepatitis C virus [23] = experiment: Antiviral activity against HCV infected in human clone A cells; assay type: functional, Hepacivirus hominis
# In short: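 Clone A replicon cells seeded at 1500 cells/well. Compounds serially diluted in G418-free culture medium and added, then incubated 4 days at 37 °C in 5% CO2. HCV RNA quantified by real-time RT-PCR as ΔCt relative to the mean no-drug control.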
# Rattus norvegicus [24] = experiment: Toxicity in rat assessed as change in kidney weight at 50 to 1800 mg/kg, po after 14 days; assay type: organism-based; parameters: dose 50-1800 mg/kg, route oral; settings: in vivo, 336 h; in short: as §5
# Cynomolgus monkey [25] = experiment: Metabolic stability in cynomolgus monkey liver assessed as prodrug level at 50 mg/kg, po; assay type: ADME, organism-based, Macaca fascicularis; parameters: dose 50 mg/kg, route oral; settings: in vivo; in short: as §3
# [26] = Cmax in dog plasma at 50 mg/kg, po qd for 4 days; assay type: ADME, organism-based, Canis lupus familiaris; parameters: dose 50 mg/kg, route oral; in short: as §2
# [27] = Half life in human liver S9 fraction at 100 uM; assay type: ADME, subcellular
# In short: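 Compound at 100 μM in 50 mM K2HPO4 pH 7.4 with 5 mM MgCl2. Started with 4 mg/mL human liver S9 at 37 °C. Samples at 0–24 h quenched with acetonitrile. Parent remaining measured by LC/MS/MS peak area relative to 0 h, and half-life calculated.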
# Rattus norvegicus [28] = experiment: AUC (0 to t) in rat liver assessed as 2'-F-2'-C-Methyluridine-5''-TP level at 50 mg/kg, po; assay type: ADME, organism-based; parameters: dose 50 mg/kg, route oral; settings: in vivo; in short: as §1
# [29] = Cytotoxicity against human myeloid progenitor cells after 14 to 16 days
# [30] = Cytotoxicity against human erythroid progenitor cells after 14 to 16 days
# Cynomolgus monkey [31] = experiment: Metabolic stability in cynomolgus monkey liver assessed as 2'-F-2'-C-Methyluridine-5''-triphosphate level at 50 mg/kg, po; assay type: ADME, organism-based, Macaca fascicularis; parameters: dose 50 mg/kg, route oral; settings: in vivo; in short: as §3
# [32] = Cytotoxicity against human HepG2 cells assessed as inhibition of ribosomal DNA; assay type: cell-based
# In short: (§6)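 CEM or HepG2 cells at 1 × 10^4 per well, compound serially diluted from 100 μM, 14 days at 37 °C, 5% CO2. Medium with compound renewed on days 7 and 11. Total DNA extracted; mitochondrial COXII DNA and rDNA measured by multiplex quantitative PCR. ΔCt converted to log reduction, inhibition relative to untreated cells, and the 90% inhibitory concentration reported.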
# CCRF-CEM [33] = experiment: Cytotoxicity against human CEM cells assessed as inhibition of ribosomal DNA up to 100 uM; assay type: cell-based; in short: as §6
# [34] = tested on: Hepatitis C virus NS5B S96T/N142T mutant; experiment: Antiviral activity against HCV expressing NS5B polymerase S96T/N142T mutation infected in human ET-lunet cells
# [35] = Cytotoxicity against human HepG2 cells assessed as inhibition of mitochondrial DNA; assay type: cell-based; in short: as §6
# Hepatitis C virus [36] = experiment: Antiviral activity against HCV expressing NS5B polymerase S282T mutation infected in clone A cells; assay type: functional, Hepacivirus hominis
# In short: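 Replicon cells seeded at 1500 (clone A) or 3000 (ET-lunet) per well. Serially diluted compound added in medium without G418, 4 days at 37 °C, 5% CO2. HCV RNA measured by real-time RT-PCR as ΔCt versus no-drug control. EC90 calculated; fold change of S282T mutant versus wild-type replicon EC90. At least three independent experiments.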
# Hepatitis C virus [37] = experiment: Antiviral activity against HCV infected in human ET-lunet cells; assay type: functional, Hepacivirus hominis
# In short: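 ET-lunet replicon cells seeded at 3000 cells/well. Compounds serially diluted in culture medium without G418 and added to cells, which were incubated 4 days at 37 °C in 5% CO2. HCV RNA replication measured by quantitative real-time RT-PCR as ΔCt against the mean no-drug control threshold cycle. EC90, the concentration giving 90% inhibition, was calculated.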
# CCRF-CEM [38] = experiment: Cytotoxicity against human CEM cells assessed as inhibition of mitochondrial DNA up to 100 uM; assay type: cell-based; in short: as §6
structure (smiles),measurement,setting,value
CC(C)OC(=O)[C@H](C)NP(=O)(OC[C@H]1O[C@@H](n2ccc(=O)[nH]c2=O)[C@](C)(F)[C@@H]1O)Oc1ccccc1 (stereo partly specified),AUC,Rattus norvegicus [1],18080 ng·h/g
same,Tmax,[2],1 h
same,Drug uptake,Canis familiaris [3],10560 ng/g
same,Activity,[4],Non-toxic
same,Tmax,[5],0.5 h
same,AUC(0-t) at 96 h,[6],86 ng·h/mL
same,AUC(0-inf),[7],170 ng·h/mL
same,Activity,Rattus norvegicus [8],Non-toxic
same,Activity,Rattus norvegicus [9],Non-toxic
same,inhibition at 50 µM,Hepatitis C virus [10],25.9%
same,Activity,CCRF-CEM [11],Non-toxic
same,Cmax,Rattus norvegicus [12],1934 ng/g
same,AUC(0-t) at 96 h,[13],6890 ng·h/mL
same,half-life at 50 ug/mL,[14],22 h
same,Papp,[15],0.046 ×10⁻⁶ cm/s
same,Activity,Rattus norvegicus [16],Non-toxic
same,AUC(0-inf),[17],6900 ng·h/mL
same,Tmax,Rattus norvegicus [18],4 h
same,Activity,HepG2,Non-toxic
same,Activity,Rattus norvegicus [19],Non-toxic
same,Drug uptake,Canis familiaris [20],612 ng/g
same,Cmax,[21],33 ng/mL
same,Activity,[22],Non-toxic
same,EC90,Hepatitis C virus [23]; Hepatitis C virus,0.52 µM
same,Activity,Rattus norvegicus [24],Non-toxic
same,Drug uptake,Cynomolgus monkey [25],177 ng/g
same,Cmax,[26],6180 ng/mL
same,half-life at 100 µM,[27],0.57 h
same,AUC,Rattus norvegicus [28],16796 ng·h/g
same,IC50,[29],> 50 µM
same,IC50,[30],> 50 µM
same,Drug uptake,Cynomolgus monkey [31],57 ng/g
CC(C)OC(=O)[C@H](C)N[P@](=O)(OC[C@H]1O[C@@H](n2ccc(=O)[nH]c2=O)[C@](C)(F)[C@@H]1O)Oc1ccccc1 [SOFOSBUVIR],CC90,[32],68.6 µM
same,Activity,CCRF-CEM [33],Non-toxic
same,EC90,[34],0.11 µM
same,CC90,[35],72.1 µM
same,EC90,Hepatitis C virus [36],7.8 µM
same,EC90,Hepatitis C virus [37],0.23 µM
same,EC90,Hepatitis C virus [23],0.42 µM
same,Activity,CCRF-CEM [38],Non-toxic
CC(C)OC(=O)[C@H](C)N[P@@](=O)(OC[C@H]1O[C@@H](n2ccc(=O)[nH]c2=O)[C@](C)(F)[C@@H]1O)Oc1ccccc1,Activity,CCRF-CEM [33],Non-toxic
same,EC90,[34],1.3 µM
same,EC90,Hepatitis C virus [36],> 100 µM
same,EC90,Hepatitis C virus [37],3.3 µM
same,EC90,Hepatitis C virus [23]; Hepatitis C virus,7.5 µM
same,Activity,CCRF-CEM [38],Non-toxic
